1 compound from PMC7094870 (ACS chemical biology, 2020) can be followed below.

A word on the Kd: it is the concentration at which binding is half-saturated.

The test system of data set [1] is CrpE P450 (histidine tagged). Description: CrpE P450 substrate binding titration. More on the design: species or system Nostoc sp. ATCC 53789. As to conditions: type I (substrate-like) or type II (inhibitor-like) shift.
In another data set the target is (UniProt A4D937). Description: CrpE P450 substrate binding titration. More on the design: species or system Nostoc sp. ATCC 53789.
Chain of (UniProt A4D937) (A4D937 1-450): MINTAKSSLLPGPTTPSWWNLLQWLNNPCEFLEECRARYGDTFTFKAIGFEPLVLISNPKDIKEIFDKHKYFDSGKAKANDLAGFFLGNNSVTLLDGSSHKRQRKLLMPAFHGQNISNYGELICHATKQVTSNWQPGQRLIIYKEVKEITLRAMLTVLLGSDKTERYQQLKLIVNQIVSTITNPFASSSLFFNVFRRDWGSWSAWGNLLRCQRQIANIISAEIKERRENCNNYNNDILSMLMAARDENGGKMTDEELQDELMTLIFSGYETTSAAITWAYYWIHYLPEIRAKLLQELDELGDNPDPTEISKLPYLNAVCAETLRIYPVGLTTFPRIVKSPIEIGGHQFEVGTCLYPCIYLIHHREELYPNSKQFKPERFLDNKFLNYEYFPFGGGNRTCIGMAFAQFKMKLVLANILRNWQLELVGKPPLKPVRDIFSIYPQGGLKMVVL
Data set [2] concerns CrpTE (cryptophycin thioesterase). Put plainly: Analytical substrate conversion assay of CrpTE. Type of data set: biochemical. A digest of the protocol:
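Analytical-scale reactions of CrpTE with NAc-activated seco substrates carrying varied unit A aryl or heterocyclic groups (including methyl pyrazoles), with the benzyl substrate run as a control. Chromatographic peaks were assigned to unreacted starting material, hydrolysis product and cyclized macrolactone. Where starting material and hydrolysis peaks co-eluted, values were estimated from extrapolated peaks.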

Another data set relates to CrpE P450. Put plainly: CrpE in vitro epoxidation conversion assay. Format: biochemical, Nostoc sp. ATCC 53789.

For `COc1ccc(C[C@H]2NC(=O)/C=C/C[C@@H]([C@H](C)/C=C/c3ccccc3)OC(=O)[C@H](CC(C)C)OC(=O)[C@H](C)CNC2=O)cc1Cl` [16a, cryptophycin 3], in data set [1], the “spectral shift on binding to CrpE” value is “type I shift”. Binding on (UniProt A4D937) was characterised by a dissociation constant (Kd) of 530 ± 150 nM. Moreover, in data set [2] (TTN = moles of product / moles of TE), the “total turnover number (TTN)” value worked out at 110. Besides, the “percent conversion (CrpTE cyclization)” value in data set [2] (analytical scale, wild type CrpTE, NAc-activated seco substrate) is listed as 73%. Also, in the data set with CrpE P450 (RhFRED redox system), the “conversion (CrpE epoxidation)” value is given as “no conversion”. Moreover, in the data set on CrpE P450 (spinach ferredoxin and ferredoxin reductase redox system), the “percent conversion (CrpE epoxidation)” value came out at 38%.
